Measurements reported in ChEMBL document CHEMBL4017489, “Design, Synthesis, and Evaluation of New Selective NM23-H2 Binders as c-MYC Transcription Inhibitors via Disruption of the NM23-H2/G-Quadruplex Interaction” (J Med Chem, 2017).
Calls of active or inactive are those of the source. No cut-off for these calls is given here.

How the values were obtained:
[1] = Anticlonogenic activity against mouse primary mesangial cells at 0.03125 to 0.5 uM after 14 days by crystal violet staining based assay; assay type: ADME; conditions: primary mesangial cell, 336 h
Outline: (§1)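 Colony formation: SiHa cells and primary cultured mouse mesangial cells exposed to 0.5, 0.25, 0.125, 0.0625 and 0.03125 μM for 14 days, DMSO as negative control; three repeats.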

[2] = Cell cycle arrest in mouse primary mesangial cells at 2 uM after 9 to 48 hrs by propidium iodide staining based flow cytometry method
SiHa [3] = experiment: Cell cycle arrest in human SiHa cells assessed as accumulation at G0/G1 phase at 2 uM after 12 hrs by propidium iodide staining based flow cytometry (reference value: 48 %); assay type: functional
Outline: (§2)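 SiHa cells plated 24 h, treated at 2 μM for 3–48 h; fixed in ice-cold 70% ethanol overnight, RNase A 20 μg/mL 37 °C 30 min, PI-stained, flow cytometry at 488 nm; phase percentages quantified; at least three experiments.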

Mus musculus [4] = experiment: Toxicity in BALB/C nude mouse xenografted with human SiHa cells at 2.5 to 5 mg/kg, ip administered daily after 3 weeks; assay type: organism-based; conditions: in vivo, 504 h
Outline: (§3)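 SiHa cells implanted in the right armpit of BALB/c nu/nu mice. At approximately 50 mm3, mice randomized (n = 8/group) to vehicle, compound 2.5 or 5.0 mg/kg, or doxorubicin 1.0 mg/kg, given ip daily for 3 weeks. Body weight and signs of pain, distress or discomfort monitored; tumors excised and weighed. Data given as mean ± SEM, t test against vehicle.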

SiHa [5] = experiment: Induction of apoptosis in human SiHa cells assessed as early apoptotic cells at 0.5 uM after 48 hrs by Annexin V-FITC/propidium iodide based flow cytometric analysis (reference value: 1.4 %); assay type: functional
[6] = Antiproliferative activity against mouse primary mesangial cells at 0.5 to 2 uM up to 100 hrs by real-time cellular activity assay; assay type: cell-based; conditions: primary mesangial cell
Outline: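 Impedance-based real-time cell analysis at 37 °C, 5% CO2: 100 μL of 20 000 cells/mL added over medium background, settled 20 min, dosed after 24 h; read every 2 min for 2 h, then every 15 min to end; three repeats.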

[7] = Binding affinity to N-terminal NT-647-NHS labeled NM23-H2 D121A mutant (unknown origin) after 30 mins by MST analysis; parameters: species or system Homo sapiens
SiHa [8] = experiment: Cell cycle arrest in human SiHa cells assessed as accumulation at sub-G1 phase at 2 uM after 24 hrs by propidium iodide staining based flow cytometry relative to control; assay type: functional
Outline: (§4)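 SiHa cells (2.0 × 10^5 per well) plated 24 h, then exposed to 2 μM compound or left untreated for 3, 6, 9, 12, 24, 36 or 48 h. Cells washed in PBS, fixed overnight in ice-cold 70% ethanol, treated with 20 μg/mL RNase A for 30 min at 37 °C, stained with PI, and read by flow cytometry at 488 nm. Phase percentages compared with untreated control; at least three experiments.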

SiHa [9] = experiment: Induction of apoptosis in human SiHa cells assessed as early apoptotic cells at 2 uM after 48 hrs by Annexin V-FITC/propidium iodide based flow cytometric analysis (reference value: 1.4 %); assay type: functional
SiHa [10] = experiment: Cell cycle arrest in human SiHa cells assessed as accumulation at S phase at 2 uM after 24 hrs by propidium iodide staining based flow cytometry (reference value: 13 %); assay type: functional; outline: as §4
SiHa [11] = experiment: Induction of apoptosis in human SiHa cells assessed as late apoptotic cells at 1 uM after 48 hrs by Annexin V-FITC/propidium iodide based flow cytometric analysis (reference value: 0.7 %); assay type: functional
[12] = biological target: T1, Nucleoside diphosphate kinase B (Homo sapiens, UniProt P22392); experiment: Binding affinity to NM23-H2 (unknown origin) by SPR analysis
T1 sequence (P22392 whole entry): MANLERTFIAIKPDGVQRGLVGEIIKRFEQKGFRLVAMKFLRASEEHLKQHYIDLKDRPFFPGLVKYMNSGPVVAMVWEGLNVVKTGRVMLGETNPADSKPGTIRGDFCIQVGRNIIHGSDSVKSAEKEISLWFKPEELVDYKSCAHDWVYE

SiHa [13] = experiment: Cell cycle arrest in human SiHa cells assessed as accumulation at G0/G1 phase at 2 uM after 6 hrs by propidium iodide staining based flow cytometry (reference value: 48 %); assay type: functional; outline: as §2
SiHa [14] = experiment: Anticlonogenic activity against human SiHa cells up to 0.5 uM after 14 days by crystal violet staining based assay; assay type: functional, cell-based; outline: as §1
SiHa [15] = experiment: Cell cycle arrest in human SiHa cells assessed as accumulation at sub-G1 phase at 2 uM after 36 hrs by propidium iodide staining based flow cytometry relative to control; assay type: functional; outline: as §4
SiHa [16] = experiment: Down regulation of CDK4 expression in human SiHa cells at 0.5 to 2 uM after 24 to 48 hrs by Western blot analysis; assay type: functional, cell-based
Outline: (§5)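 SiHa cells (2.0 × 10^5) treated with compound at various concentrations for 24 or 48 h, then lysed at 4 °C. Protein measured by BCA; 30 μg run on 10% SDS-PAGE and transferred to nitrocellulose. Membranes blocked in 5% milk, probed with primary antibodies overnight at 4 °C, then HRP secondary for 2 h, and detected by chemiluminescence. Bands quantified by densitometry; at least three experiments.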

[17] = biological target: T1, Nucleoside diphosphate kinase B; experiment: Binding affinity to N-terminal NT-647-NHS labeled NM23-H2 (unknown origin) after 30 mins by MST analysis
Outline: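 NM23-H2 N-terminally labeled with RED-NHS dye (20 μM protein, 30 min dark, RT), free dye removed; 200 nM labeled protein with compound from 500 μM, 16 twofold steps, 30 min RT in 50 mM Tris-HCl pH 7.4, 150 mM NaCl, 10 mM MgCl2, 0.05% Tween-20; KD at half-plateau.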

[18] = biological target: Nucleoside diphosphate kinase B (Homo sapiens, UniProt P22392, H118F); experiment: Binding affinity to NM23-H2 H118F mutant (unknown origin) by SPR analysis
Sequence of Nucleoside diphosphate kinase B (Homo sapiens, UniProt P22392, H118F) (P22392 whole entry H118F): as the sequence (P22392 whole entry) above, with H118F counted along it

[19] = Binding affinity to 5'-FAM/3'-TAMRA labeled Pu22 c-myc G-quadruplex DNA (unknown origin) assessed as increase in melting temperature at 1 uM by FRET assay
SiHa [20] = experiment: Down regulation of cyclin D1 expression in human SiHa cells at 0.5 to 2 uM after 24 to 48 hrs by Western blot analysis; assay type: functional, cell-based; outline: as §5
SiHa [21] = experiment: Cell cycle arrest in human SiHa cells assessed as accumulation at G0/G1 phase at 2 uM after 24 hrs by propidium iodide staining based flow cytometry (reference value: 48 %); assay type: functional; outline: as §2
[22] = biological target: T1, Nucleoside diphosphate kinase B; experiment: Binding affinity to NM23-H2 in human SiHa cells assessed as disruption of protein interaction with c-myc G-quadruplex DNA by measuring decrease in c-MYC mRNA level after 9 hrs by RT-PCR analysis; assay type: cell-based
Outline: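 SiHa cells treated at 0, 0.5, 1.0, 2.0 μM for 9 h; TRIzol RNA, 1.5 μg reverse-transcribed with oligo(dT); semiquantitative PCR, 30 cycles, 58 °C annealing; bands normalized to β-actin, untreated 100%; three repeats.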

Mus musculus [23] = experiment: Toxicity in BALB/C nude mouse xenografted with human SiHa cells assessed as change in body weight at 2.5 to 5 mg/kg, ip administered daily after 3 weeks; assay type: organism-based; conditions: in vivo, 504 h; outline: as §3
SiHa [24] = experiment: Induction of apoptosis in human SiHa cells assessed as late apoptotic cells at 0.5 uM after 48 hrs by Annexin V-FITC/propidium iodide based flow cytometric analysis (reference value: 0.7 %); assay type: functional
SiHa [25] = experiment: Induction of apoptosis in human SiHa cells assessed as necrotic cells at 0.5 uM after 48 hrs by Annexin V-FITC/propidium iodide based flow cytometric analysis (reference value: 0.3%); assay type: functional

- Kd [7]: 94.1 µM
- Kd [12]: 3.1 µM
- Kd [17]: 2 µM
- Kd [18]: 47 µM
- Activity [19]: inactive
- Activity [22]: Dose-dependent effect
SMILES: CN(C)CCCNc1cc2nc3n(c(=O)c2cc1F)CC/C3=C\c1ccc(OCc2ccccc2)cc1O
- Activity [1]: Non-Toxic
- Activity [2]: Non-Toxic
- Activity (SiHa [3]): 54%
- Activity (Mus musculus [4]): Non-Toxic
- Activity (SiHa [5]): 11.8%
- Activity [6]: Non-Toxic
- Activity (SiHa [8]): 64%
- Activity (SiHa [9]): 4.8%
- Activity (SiHa [10]): 6%
- Activity (SiHa [11]): 10.6%
- Activity (SiHa [13]): 62%
- Activity (SiHa [14]): Active
- Activity (SiHa [15]): 99%
- Activity (SiHa [16]): Active
- Activity (SiHa [20]): Active
- Activity (SiHa [21]): 22%
- Activity (Mus musculus [23]): Non-Toxic
- Activity (SiHa [24]): 5.1%
- Activity (SiHa [25]): 0.3%
